# Source: ChEMBL document CHEMBL4840308, “Design and synthesis of Mannich base-type derivatives containing imidazole and benzimidazole as lead compounds for drug discovery in Chagas Disease” (Eur J Med Chem, 2021)
# Activity calls are given as the source filed them. The calls are words filed in the database; no cut-off is given here.
# Columns and labels:
# Trypanosoma cruzi [1] = assay: Antiprotozoal activity against Trypanosoma cruzi epimastigotes assessed as inhibition of parasite growth incubated for 72 hrs followed by alamar blue addition further incubated for 24 hrs; assay type: functional, organism-based
# Outline: (§1)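 CL-Luc:Neon epimastigotes, 2.5 x 10^5/well in RPMI-1640, exposed 72 h at 27 C to 8-point 2:1 serial dilutions (DMSO <0.5% final); Alamar Blue […] added, 24 h further, read at 540 nm; IC50 interpolated from sigmoidal variable-slope fit; triplicates, three independent experiments.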
# [2] = Cytotoxicity against golden hamster BSR cells assessed as reduction in cell viability incubated for 72 hrs followed by alamar blue addition further incubated for 6 hrs; assay type: cell-based; conditions: Mesocricetus auratus
# Outline: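 BSR (BHK-21 subclone) cells, 5 x 10^4/well in DMEM with 5% FBS, adhered 6 h at 37 C, 5% CO2, then given 8-point 2:1 drug dilutions for 72 h; Alamar Blue added for 6 h, absorbance 540 nm; IC50 from sigmoidal variable-slope fit; triplicates, three independent experiments.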
# [3] = Selectivity index, ratio of IC50 for cytotoxicity against golden hamster BSR cells to IC50 for antiprotozoal activity against Trypanosoma cruzi epimastigotes; assay type: toxicity, cell-based; conditions: read-out: Selectivity Index
# Outline: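 Selectivity index as ratio of BSR cell IC50 to epimastigote IC50, both from 72 h Alamar Blue assays.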
# Trypanosoma cruzi [4] = assay: Antitrypanosomal activity against Trypanosoma cruzi trypomastigotes assessed as inhibition of cellular invasion incubated for 6 hrs in high-glucose DMEM medium followed by compound washout further infected in BSR cells measured after 72 hrs by fluorescence based analysis; assay type: functional, organism-based
# Outline: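 Tissue-culture trypomastigotes exposed to drug dilutions 6 h at 37 C in high-glucose DMEM with 10% FBS, washed 3x PBS, used to infect BSR cells overnight; non-internalised parasites washed off, 1% FBS medium, infection run 72 h further; amastigote fluorescence (ex 488/em 525 nm) read; IC50 for invasion reduction by curve interpolation.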
# [5] = Selectivity index, ratio of cytotoxicity against golden hamster BSR cells to IC50 for antitrypanosomal activity against Trypanosoma cruzi trypomastigotes; assay type: toxicity, cell-based; conditions: read-out: Selectivity Index
# Outline: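 Selectivity index as ratio of BSR cell IC50 to trypomastigote invasion IC50 (6 h pre-exposure, fluorescence read-out).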
# Trypanosoma cruzi [6] = assay: Trypanocidal activity against Trypanosoma cruzi CL-Luc-Neon amastigotes infected in BSR cells assessed as inhibition of parasite growth at 20 times IC50 incubated for 20 days measured after 10 days of compound wash out by epifluorescence microscopy analysis; assay type: functional, organism-based; conditions: time 20.0 day
# Outline: (§2)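 BSR cells on 8-well slides or 24-well plates infected with CL-Luc:Neon trypomastigotes as in the amastigote assay, then exposed to 10 or 20 x IC50 for 10 or 20 days, compound renewed every 4 days; after removal, followed up to 30 days by light and fluorescence microscopy at 37 C, 5% CO2; three wells per treatment, 30 captures per timepoint; relapse day recorded.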
# Trypanosoma cruzi [7] = assay: Antitrypanosomal activity against Trypanosoma cruzi amastigotes infected in BSR cells assessed as inhibition of replication of intracellular amastigotes incubated for 72 hrs by fluorescence based analysis; assay type: functional, organism-based
# Outline: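 BSR cells (5 x 10^4/well) attached 6 h, infected overnight with CL-Luc:Neon tissue-culture trypomastigotes at MOI 10, washed 3x PBS, then drug in DMEM with 1% FBS for 72 h; fixed in 4% paraformaldehyde 30 min, fluorescence read ex 488/em 525 nm; IC50 by curve interpolation; triplicates, three experiments.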
# Trypanosoma cruzi [8] = assay: Antitrypanosomal activity against Trypanosoma cruzi trymastigotes assessed as blockage of trypomastigote infectivity at >100 uM incubated for 6 hrs followed by compound washout further infected in BSR cells for 18 hrs measured after 5 days post infection by inverted fluorescence microscope analysis; conditions: dose microM >100, time 6.0 hrs
# [9] = Selectivity index, ratio of cytotoxicity against golden hamster BSR cells to IC50 for antitrypanosomal activity against Trypanosoma cruzi amastigotes infected in BSR cells; assay type: toxicity, cell-based; conditions: read-out: Selectivity Index
# Outline: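 Selectivity index as ratio of BSR cell IC50 to intracellular amastigote IC50 (72 h fluorescence read-out).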
# Trypanosoma cruzi [10] = assay: Antiprotozoal activity against Trypanosoma cruzi epimastigotes assessed as decrease in parasitemia by measuring change in fluorescence intensity at >2.5 uM measured after 3 days by flourescence based analysis; assay type: functional, organism-based; conditions: dose microM >2.5, time 3.0 day
# Trypanosoma cruzi [11] = assay: Trypanocidal activity against Trypanosoma cruzi CL-Luc-Neon amastigotes infected in BSR cells assessed as inhibition of parasite growth at 20 times IC50 incubated for 20 days measured after 30 days of compound wash out by epifluorescence microscopy analysis; assay type: functional, organism-based; conditions: time 20.0 day; outline: as §2
# Trypanosoma cruzi [12] = assay: Trypanocidal activity against Trypanosoma cruzi CL-Luc-Neon amastigotes infected in BSR cells assessed as inhibition of parasite growth at 10 times IC50 incubated for 10 days measured after 10 days of compound wash out by epifluorescence microscopy analysis; assay type: functional, organism-based; conditions: time 10.0 day; outline: as §2
# Trypanosoma cruzi [13] = assay: Trypanocidal activity against Trypanosoma cruzi CL-Luc-Neon amastigotes infected in BSR cells assessed as inhibition of parasite growth at 10 times IC50 incubated for 20 days measured after 10 days of compound wash out by epifluorescence microscopy analysis; assay type: functional, organism-based; conditions: time 20.0 day; outline: as §2
# [14] = Genotoxicity in human TK6 cells assessed as decrease in cell proliferation at 20 uM incubated for 3 hrs by comet assay; assay type: cell-based; conditions: tk6, 3 h
# Outline: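 TK-6 human lymphoblastoid cells (6 x 10^5 in 1 mL culture medium) exposed 3 h, washed three times, then grown 48 h in fresh medium at 37 C, 5% CO2 with agitation, and counted at 24 h (to adjust density) and at 48 h. Relative suspension growth is total suspension growth (48 h count / pre-treatment count) as % of untreated control. Triplicates, three independent experiments.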
# Trypanosoma cruzi [15] = assay: Antitrypanosomal activity against Trypanosoma cruzi trymastigotes assessed as blockage of trypomastigote infectivity at >50 uM incubated for 6 hrs followed by compound washout further infected in BSR cells for 18 hrs measured after 120 hrs post infection by inverted fluorescence microscope analysis; assay type: functional, organism-based; conditions: dose microM >50, time 6.0 hrs
# Outline: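 Trypomastigotes held 6 h in serial drug concentrations, washed 3x PBS, then infect BSR cells at 10:1 trypomastigote:cell for 18 h; at 120 h post-infection, amastigote replication inspected by inverted epifluorescence microscopy (30 images per treatment, DAPI-stained host nuclei) to find the concentration preventing productive infection.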
# Trypanosoma cruzi [16] = assay: Trypanocidal activity against Trypanosoma cruzi trypomastigotes assessed as fold decrease in benznidazole IC50 by alamar blue staining based fluorescence analysis relative to control; assay type: functional
# Outline: (§3)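 Benznidazole IC50 redetermined by Alamar Blue or fluorescence read-outs under each stage's standard seeding conditions in the presence of the partner drug at its IC50; combination index by isobologram method (Ci <1 synergy, =1 additive, >1 antagonism); triplicate per plate, repeated at least twice.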
# Trypanosoma cruzi [17] = assay: Trypanocidal activity against Trypanosoma cruzi trypomastigotes assessed as inhibition of parasite growth by alamar blue staining based fluorescence analysis; assay type: functional, organism-based
# Trypanosoma cruzi [18] = assay: Synergistic trypanocidal activity against Trypanosoma cruzi trypomastigotes assessed as combination index at IC50 in presence of benznidazole by alamar blue staining based fluorescence analysis; assay type: functional; outline: as §3
# Trypanosoma cruzi [19] = assay: Synergistic trypanocidal activity against Trypanosoma cruzi amastigotes assessed as combination index at IC50 in presence of benznidazole by alamar blue staining based fluorescence analysis; assay type: functional; outline: as §3
# Trypanosoma cruzi [20] = assay: Trypanocidal activity against Trypanosoma cruzi epimastigotes assessed as inhibition of parasite growth by alamar blue staining based fluorescence analysis; assay type: functional, organism-based; outline: as §1
# [21] = Genotoxicity in human TK6 cells assessed as decrease in cell proliferation at 40 uM incubated for 3 hrs by comet assay relative to control; assay type: cell-based; parameters: scale not given: the % may be the effect or the level left; conditions: tk6, 3 h
# Outline: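 TK-6 cells (6 x 10^5 in 1 mL RPMI 1640 with 10% FBS) treated 3 h, washed, cultured 48 h at 37 C, 5% CO2 with agitation, counted at 24 and 48 h; relative suspension growth = TSG treated/TSG control as percentage; three independent experiments.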
# Trypanosoma cruzi [22] = assay: Synergistic trypanocidal activity against Trypanosoma cruzi epimastigotes assessed as combination index at IC50 in presence of benznidazole by alamar blue staining based fluorescence analysis; assay type: functional; outline: as §3
# Trypanosoma cruzi [23] = assay: Trypanocidal activity against Trypanosoma cruzi epimastigotes assessed as fold decrease in benznidazole IC50 by alamar blue staining based fluorescence analysis relative to control; assay type: functional; parameters: scale not given: the % may be the effect or the level left; outline: as §3
# Trypanosoma cruzi [24] = assay: Trypanocidal activity against Trypanosoma cruzi amastigotes assessed as inhibition of parasite growth by alamar blue staining based fluorescence analysis; assay type: functional, organism-based
Compound,IC50 (Trypanosoma cruzi [1]) [µM],IC50 [2] [µM],selectivity ratio [3],IC50 (Trypanosoma cruzi [4]) [µM],selectivity ratio [5],IC50 (Trypanosoma cruzi [7]) [µM],selectivity ratio [9],also measured
O=C(CCn1ccnc1)c1ccc(Cl)c(F)c1,23.3,135,6,–,–,–,–,–
O=C(CCn1cnc2ccccc21)C12CC3CC(CC(C3)C1)C2,24.8,67.6,3,–,–,–,–,–
COc1cc(OC)cc(C(=O)CCn2cnc3ccccc32)c1,11.1,70.1,6,–,–,–,–,–
Cc1ccccc1C(=O)CCn1ccnc1,21.4,145,7,–,–,–,–,–
O=C(Cn1ccnc1[N+](=O)[O-])NCc1ccccc1 [BENZNIDAZOLE],–,267,67,22.4,12,0.5,504,Activity (Trypanosoma cruzi [6]): Active; Activity (Trypanosoma cruzi [8]): inactive; Activity (Trypanosoma cruzi [10]): Active; Activity (Trypanosoma cruzi [11]): Active
O=C(CCn1ccnc1)c1ccc(F)c2ccccc12,7.4,72.2,10,16.6,4,6.1,12,Activity (Trypanosoma cruzi [12]): inactive; Activity (Trypanosoma cruzi [13]): inactive
COS(C)(=O)=O [METHANESULFONIC ACID METHYL ESTER],–,–,–,–,–,–,–,Activity [14]: Toxic
O=C(CCn1ccnc1)c1ccc([N+](=O)[O-])cc1,12.9,93.9,7,–,–,9.1,10,–
COc1ccc(C(=O)CCn2ccnc2[N+](=O)[O-])cc1,2.2,84.7,43,9.1,9,3.3,28,Activity (Trypanosoma cruzi [15]): Active; fold change (FC) (Trypanosoma cruzi [16]): 4; IC50 (Trypanosoma cruzi [17]): 5.4 µM; CI (Trypanosoma cruzi [18]): 0.21; CI (Trypanosoma cruzi [19]): 0.81; Activity (Trypanosoma cruzi [6]): Active; IC50 (Trypanosoma cruzi [20]): 1.2 µM; Activity [21]: 45%; CI (Trypanosoma cruzi [22]): 0.33; Activity (Trypanosoma cruzi [23]): 70%; Activity (Trypanosoma cruzi [10]): Active; IC50 (Trypanosoma cruzi [24]): 0.4 µM; Activity (Trypanosoma cruzi [11]): Active
O=C(CCn1ccnc1)c1cccc([N+](=O)[O-])c1,21.6,177,8,23,8,12.2,15,Activity (Trypanosoma cruzi [12]): inactive; Activity (Trypanosoma cruzi [13]): inactive
